Bioassay records: PubChem BioAssay, several laboratories
A selection: hits, their analogues and other compounds. The true share with any hit is near 2.2%.
APP 5'UTR act – APP 5'UTR luciferase reporter activation; SH-SY5Y APP 5'UTR luciferase reporter, luminescence; zero percent = DMSO vehicle wells; activation, % at 2 µM; hit rate 1% among 190,000;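 active means activation above a set limit, based on mean plus 3 SD of controls, cut at about 140% in these data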
FLuc stim CS – affects firefly luciferase, flagging false hits in luciferase stimulation screens; P08659; ATPlite luciferase biochemical, luminescence, 10 min; 0 = ATP-free wells, 1 = DMSO control; activation factor at 10 µM; 200,000 tested, under 10 active;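 active means luciferase activation factor, scaled between plate controls, of at least 2 with compound at 10 µM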
Target sequence (P08659 whole entry, looked up): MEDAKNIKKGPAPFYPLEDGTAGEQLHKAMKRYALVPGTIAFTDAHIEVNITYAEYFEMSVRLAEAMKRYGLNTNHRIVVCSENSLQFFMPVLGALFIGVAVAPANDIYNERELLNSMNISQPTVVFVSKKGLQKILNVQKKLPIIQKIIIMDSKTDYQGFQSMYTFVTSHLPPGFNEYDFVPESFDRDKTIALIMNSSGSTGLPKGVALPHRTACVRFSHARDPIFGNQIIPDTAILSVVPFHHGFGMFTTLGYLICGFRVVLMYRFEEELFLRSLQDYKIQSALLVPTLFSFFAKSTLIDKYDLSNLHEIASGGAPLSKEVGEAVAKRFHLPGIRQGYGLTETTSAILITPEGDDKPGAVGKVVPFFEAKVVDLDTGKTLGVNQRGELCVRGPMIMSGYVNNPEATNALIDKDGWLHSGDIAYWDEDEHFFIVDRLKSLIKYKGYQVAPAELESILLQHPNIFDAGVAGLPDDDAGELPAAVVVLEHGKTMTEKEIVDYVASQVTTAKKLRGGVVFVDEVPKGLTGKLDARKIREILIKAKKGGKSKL
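test system = cell-free luciferase reagent | medium = PBS as buffer for the ATP substrate | dosing = test compounds dosed from 2 mM stocks in 100% DMSO | incubation = 10 min at ambient temperature | detection = luminescence measurement of luciferase light output | benchmarks = low control with PBS replacing ATP, high control enzyme plus ATP without compound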
FLuc inh counter – inhibits firefly luciferase, flagging false hits in luciferase inhibition screens; ATPLite firefly luciferase biochemical luminescence, 10 min; P08659; AID 1006; hit rate 1.5% among 200,000; inhibition, % at 10 µM;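 active means inhibition above about 50% when tested at 10 µM, limit read from the data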
TRAIL sens C8 – sensitizes caspase-8 expressing cells to TRAIL | AID 624354 | inhibition (viability loss, TRAIL sensitization), % at 10 µM | hit rate 1% among 360,000 | NB7+C8 cells + TRAIL, ATPlite viability luminescence;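 active means compounds causing at least 50% loss of cell viability in the single-dose screen, relative to plate controls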
NF-kB neuron act – raises NF-kB expression in human neuronal cells | AID 1239 | fold change at 12.5 µM | hit rate 1.6% among 190,000 | NF-kB reporter expression; active compounds read high; in the data active means fold change above about 3.3
PPC-1+TRAIL kill – kills PPC-1 cancer cells in the presence of TRAIL; cell killing (% activity), % at 4 µM or 5 µM; hit rate 0.41% among 220,000; PPC-1 cells + TRAIL, ATPLite viability luminescence; AID 1443;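 active means cell killing above 50% in the first pass at 4 µM, then a duplicate retest at 5 µM averaging 50% or more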;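 further: plate controls were cells with TRAIL plus DMSO for no effect and medium-only wells lacking cells for full effect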
* hit, by the source's call; · = no result given.

SMILES	APP 5'UTR act	FLuc stim CS	FLuc inh counter	TRAIL sens C8	NF-kB neuron act	PPC-1+TRAIL kill
Clc1cnc(N/N=C/c2ccco2)c(Cl)c1	155*	0.7	26	33	4.2*	38
CCc1ccc([C@@H]2C[C@H]3[C@@H](CN2S(=O)(=O)c2ccc(C)cc2)C(=O)C[C@@H](c2cccc(Cl)c2)N3S(=O)(=O)c2ccc(C)cc2)cc1	·	·	·	-2	·	·
COC(=O)Cc1ccc2sc(-c3ccccc3)nc2c1	173*	0.2	83*	63*	9.2*	44
Cc1ccc(NC(=O)c2cccc(S(=O)(=O)N3CCN(c4ccccc4)CC3)c2)nc1	·	·	·	16	·	·
O=C(N/N=C/C(Cl)=C\c1ccccc1)c1cnccn1	-3	0.5	46	24	1.2	15
COc1ccc(C(=O)O/N=C(/c2cccs2)C(C)(C)C)cc1	·	·	·	0	·	6
Cc1ccc(N(C(=O)c2snc(C(N)=O)c2N)C(C(=O)NC2CCCC2)c2ccncc2)cc1 (stereo unspecified)	·	·	·	12	·	·
COc1ccc2sc(NC(=O)CC(C)C)nc2c1	94	0.9	15	10	3.5*	20
Nc1nnc(-c2cc3c(ccc4ccccc43)oc2=O)s1	-3	1	4	·	0.95	22
O=c1c2ccccc2ncn1C1CCCCC1	4	1	-3	4	0.99	5
Cc1ccccc1CSc1nc(C(C)(C)C)cc(=O)[nH]1	13	1.1	-8	-12	0.87	-10
CCn1nnc2cc(C(=O)Nc3cc(OC)cc(OC)c3)ccc21	·	·	·	-7	·	·
O=C(COc1ccc(Cl)cc1Cl)Nc1cccnc1	78	0.4	58*	32	1.3	16
Cc1ccc(-c2nc(C)c(C(=O)O)s2)cc1	143*	0.6	43	16	2.8	11
Cc1ccc(N/C=C(/C#N)c2ccsc2)cc1C	105	1	4	11	5.2*	22
COc1ccc2oc(C(=O)Nc3nc(C)cs3)c(C)c2c1	·	·	·	60*	·	·
CN1CCN(C(=O)c2cc(Cl)ccc2NC(=O)c2ccc(Cl)cc2Cl)CC1	·	·	·	-9	·	·
Cc1ccc(-c2nsc3c(N4CCC(C(N)=O)CC4)ncnc23)cc1	142*	0.8	20	23	1.7	20
CCC(O)C1CCN(C(=O)c2cc(COc3ccc4ncccc4c3)on2)CC1 (stereo unspecified)	-4	1	-4	44	0.82	·
CCCCC(=O)Nc1ccccc1C(=O)OCC(=O)c1ccc2c(c1)OCCO2	70	0.3	66*	10	0.84	25
O=C(O)c1cccc(CN2C(=O)SC(Nc3ccccc3)C2=O)c1 (stereo unspecified)	11	1.1	-5	14	1.2	11
COc1ccc(OC)c(NC(=O)CSc2ncnc3c2cnn3-c2ccccc2Cl)c1	11	1	-3	29	3.3*	24
COc1ccc(/C=C2\CCC(C3CCCC3)C2=O)cc1 (stereo unspecified)	·	·	·	-1	·	·
Clc1ccccc1-c1nc(-c2ccncc2)no1	·	·	·	3	·	19
CSCC[C@H](NC(=O)[C@H](Cc1ccccc1)n1c(=O)[nH]c2ccccc2c1=O)C(=O)N1CCC[C@H]1C(=O)O	·	·	·	-6	·	·
SMILES	APP 5'UTR act	FLuc stim CS	FLuc inh counter	TRAIL sens C8	NF-kB neuron act	PPC-1+TRAIL kill
CC1CC(C)C(=O)C(C(CC2CC(=O)NC(=O)C2)OC(=O)CC(=O)c2ccccc2)C1 (stereo unspecified)	·	·	·	9	·	·
COc1ccc(-c2cn3c(C)c(C(=O)Nc4cccc(NC(C)=O)c4)sc3n2)cc1	26	1	0	69*	0.65	-1
COc1ccc(S(=O)(=O)/N=C2\C=C(Nc3ccc(O)cc3)C(=O)c3ccccc32)cc1	·	·	·	96*	·	·
CC(C)(C)c1ccc(-c2cn(-c3ccc(Br)cc3)c3[n+]2CCCS3)cc1	-6	1.1	-5	55*	1.8	49
CCCCCNc1nc(-c2ccccc2)cs1	2	0.7	27	·	6.4*	8
c1ccc(OCCn2c(-c3ccco3)nc3ccccc32)cc1	-4	1	-3	0	1.4	8
CCn1c(-c2ccc(N)cc2)nc2ccccc21	-1	1	1	10	1.1	-18
Cc1c(C(=O)NCc2ccc(Cl)c(Cl)c2)sc(=O)n1Cc1ccc(C(=O)N(C)C)cc1	·	·	·	-3	·	·
CC1=NN(c2ccccc2)C(=O)/C1=C/c1c(O)n(-c2ccc(F)cc2)[nH]c1=O	39	0.4	63*	33	1.5	31
